pIC50: −log10 of the molar value.
Columns and labels:
[1] = target: T1, Amine oxidase [flavin-containing] B (Homo sapiens, UniProt P27338); experiment: Binding affinity to MAO-B in human brain white matter at 4 MBq after 90 mins by autoradiography; type: tissue-based; settings: 1.5 h
T1 sequence (P27338 whole entry): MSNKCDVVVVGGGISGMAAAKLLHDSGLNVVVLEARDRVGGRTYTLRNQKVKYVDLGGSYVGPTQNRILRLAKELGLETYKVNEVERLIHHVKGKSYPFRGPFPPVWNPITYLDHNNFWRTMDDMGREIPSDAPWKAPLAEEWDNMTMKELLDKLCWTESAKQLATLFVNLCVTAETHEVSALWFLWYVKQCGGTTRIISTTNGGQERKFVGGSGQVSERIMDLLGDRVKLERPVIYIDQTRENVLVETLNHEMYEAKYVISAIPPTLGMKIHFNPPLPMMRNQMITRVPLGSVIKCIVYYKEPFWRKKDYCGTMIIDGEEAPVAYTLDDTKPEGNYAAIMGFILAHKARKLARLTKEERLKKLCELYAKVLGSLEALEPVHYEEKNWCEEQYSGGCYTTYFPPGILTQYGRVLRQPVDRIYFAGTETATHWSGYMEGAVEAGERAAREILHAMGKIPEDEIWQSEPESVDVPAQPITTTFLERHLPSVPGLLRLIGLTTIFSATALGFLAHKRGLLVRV
Outline: (§1)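 100 μm whole-hemisphere post-mortem brain sections (control subject, 11 h post-mortem, stored at −25 °C) incubated 90 min at room temperature with 4 MBq/200 mL radiotracer in 50 mM TRIS pH 7.4 (NaCl 120 mM, KCl 5 mM, CaCl2 2 mM, 0.1% albumin); washed 3 × 5 min in buffer, dipped in ice-cold water, dried, phosphorimaged.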

[2] = target: T1, Amine oxidase [flavin-containing] B; experiment: Binding affinity to MAO-B in human brain cortical gray matter at 4 MBq after 90 mins by autoradiography; type: tissue-based; settings: 1.5 h; outline: as §1
[3] = target: T1, Amine oxidase [flavin-containing] B; experiment: Binding affinity to MAO-B in human brain white matter at 4 MBq after 90 mins by autoradiography in presence of 10 uM MAO-B inhibitor L-deprenyl; type: tissue-based; settings: 1.5 h; outline: as §1
[4] = target: T1, Amine oxidase [flavin-containing] B; experiment: Binding affinity to MAO-B in human brain white matter at 4 MBq after 90 mins by autoradiography in presence of 10 uM MAO-A inhibitor pirlindole; type: tissue-based; settings: 1.5 h; outline: as §1
[5] = target: T1, Amine oxidase [flavin-containing] B; experiment: Binding affinity to MAO-B in human brain white matter at 4 MBq after 90 mins by autoradiography in presence of 10 uM MAO-B inhibitor rasagiline; type: tissue-based; settings: 1.5 h; outline: as §1
[6] = target: T1, Amine oxidase [flavin-containing] B; experiment: Binding affinity to MAO-B in human brain hippocampus at 4 MBq after 90 mins by autoradiography; type: tissue-based; settings: 1.5 h; outline: as §1
[7] = target: T1, Amine oxidase [flavin-containing] B; experiment: Binding affinity to MAO-B in human brain cortical gray matter at 4 MBq after 90 mins by autoradiography in presence of 10 uM MAO-B inhibitor L-deprenyl; type: tissue-based; settings: 1.5 h; outline: as §1
[8] = target: T1, Amine oxidase [flavin-containing] B; experiment: Binding affinity to MAO-B in human brain cortical gray matter at 4 MBq after 90 mins by autoradiography in presence of 10 uM MAO-B inhibitor rasagiline; type: tissue-based; settings: 1.5 h; outline: as §1
[9] = target: T1, Amine oxidase [flavin-containing] B; experiment: Binding affinity to MAO-B in human brain cortical gray matter at 4 MBq after 90 mins by autoradiography in presence of 10 uM MAO-A inhibitor pirlindole; type: tissue-based; settings: 1.5 h; outline: as §1
[10] = system: Brain; experiment: Drug uptake in NMRI mouse brain at 0.178 MBq, iv after 2 mins post injection by gamma counting; type: ADME, organism-based; settings: in vivo
Outline: (§2)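 NMRI mice (25.0–31.5 g), three per time point, each given 0.178 MBq tracer in 0.9% NaCl; killed by isoflurane overdose at each post-injection time; organs and blood excised and γ-counted; values decay-corrected and expressed as %ID/g.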

[11] = system: Brain; experiment: Drug uptake in NMRI mouse brain at 0.178 MBq, iv after 30 mins post injection by gamma counting; type: ADME, organism-based; settings: in vivo, 0.5 h; outline: as §2
[12] = system: Brain; experiment: Drug uptake in NMRI mouse brain at 0.178 MBq, iv after 4 hrs by gamma counting; type: ADME, organism-based; settings: in vivo; outline: as §2
[13] = target: T1, Amine oxidase [flavin-containing] B; experiment: Binding affinity to MAO-B in human brain Alzheimer disease slices at 4 MBq after 90 mins by autoradiography; settings: 1.5 h
[14] = target: T1, Amine oxidase [flavin-containing] B; experiment: Binding affinity to MAO-B in human brain Alzheimer disease slices at 4 MBq after 90 mins by autoradiography in presence of 10 uM MAO-B inhibitor L-deprenyl; settings: 1.5 h
[15] = target: T1, Amine oxidase [flavin-containing] B; experiment: Binding affinity to MAO-B in human brain Alzheimer disease slices at 4 MBq after 90 mins by autoradiography in presence of 10 uM MAO-B inhibitor rasagiline; settings: 1.5 h
[16] = target: T1, Amine oxidase [flavin-containing] B; experiment: Binding affinity to MAO-B in human brain Alzheimer disease slices at 4 MBq after 90 mins by autoradiography in presence of 10 uM MAO-A inhibitor pirlindole; settings: 1.5 h
[17] = target: T2, Amine oxidase [flavin-containing] A (Homo sapiens, UniProt P21397); experiment: Binding affinity to MAO-A in human brain Alzheimer disease slices at 4 MBq after 90 mins by autoradiography; settings: 1.5 h
T2 sequence (P21397 whole entry): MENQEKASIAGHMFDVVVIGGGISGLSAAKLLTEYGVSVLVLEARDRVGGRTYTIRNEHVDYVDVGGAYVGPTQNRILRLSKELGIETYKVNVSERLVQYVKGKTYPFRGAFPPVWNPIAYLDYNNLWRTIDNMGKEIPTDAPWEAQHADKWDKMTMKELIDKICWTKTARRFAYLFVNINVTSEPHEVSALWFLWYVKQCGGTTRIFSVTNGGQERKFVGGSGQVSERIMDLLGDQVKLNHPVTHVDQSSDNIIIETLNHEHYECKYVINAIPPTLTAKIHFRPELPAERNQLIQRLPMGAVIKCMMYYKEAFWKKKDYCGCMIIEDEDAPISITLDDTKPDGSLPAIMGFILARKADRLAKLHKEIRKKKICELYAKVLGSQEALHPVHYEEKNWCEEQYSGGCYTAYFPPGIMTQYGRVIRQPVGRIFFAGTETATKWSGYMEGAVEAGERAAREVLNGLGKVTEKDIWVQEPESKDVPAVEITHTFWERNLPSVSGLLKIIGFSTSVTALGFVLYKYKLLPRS

[18] = Fraction unbound in human plasma at 20 MBq after 10 mins by ultrafiltration; type: ADME, cell-free
Outline: (§3)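 Duplicate: 500 μL monkey or human plasma, or PBS pH 7.4 as control, mixed with 50 μL tracer formulation (~20 MBq in PBS), 10 min at room temperature; 200 μL ultrafiltered by centrifugation 15 min at 3000 rpm; total and filtrate well-counted; bound fraction corrected for membrane binding using PBS control.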

[19] = Fraction unbound in monkey plasma at 20 MBq after 10 mins by ultrafiltration; type: ADME, cell-free, Macaca mulatta; settings: rhesus monkey; outline: as §3
[20] = Stability of the compound in PBS buffer assessed as half life at pH 7.4; type: physicochemical
[21] = target: T1, Amine oxidase [flavin-containing] B; experiment: Inhibition of human recombinant MAO-B expressed in insect cells assessed as inhibition of kynuramine oxidation after 30 mins by fluorescence assay; type: cell-based
[22] = target: T2, Amine oxidase [flavin-containing] A; experiment: Inhibition of human recombinant MAO-A expressed in insect cells assessed as inhibition of kynuramine oxidation after 30 mins by fluorescence assay

C#CCN(CC[18F])[C@H](C)Cc1ccccc1
Activity [1]: Active | Activity [2]: Not Active | Activity [3]: Active | Activity [4]: Active | Activity [5]: Active

C#CCN(C)[C@H](C)[C@@H]([18F])c1ccccc1
Activity [6]: Active | Activity [7]: Not Active | Activity [8]: Not Active | Activity [9]: Active

C#CCN(C)[C@H](C[18F])Cc1ccccc1
Drug uptake [10]: 5.2 % ID/g | Drug uptake [11]: 1.9 % ID/g | Drug uptake [12]: 1.4 % ID/g | Activity [13]: Active | Activity [14]: Not Active | Activity [15]: Not Active | Activity [16]: Active | Activity [17]: Not Active | fraction unbound at 10 min, 20 MBq [18]: 0.168 | fraction unbound at 10 min, 20 MBq [19]: 0.241

C#CCN(CCF)[C@H](C)Cc1ccccc1
half-life [20]: 110 min | pIC50 [21]: < 5.70

C#CCN(C)[C@H](C)[C@H](F)c1ccccc1
half-life [20]: 110 min | pIC50 [21]: < 5.70

C#CCN(C)[C@H](CF)Cc1ccccc1
half-life [20]: 110 min | pIC50 [22]: < 5.70 | pIC50 [21]: 6.77

From ChEMBL document CHEMBL1909627, “Synthesis of three novel fluorine-18 labeled analogues of L-deprenyl for positron emission tomography (PET) studies of monoamine oxidase B (MAO-B)” (J Med Chem, 2011)
